Test results from ChEMBL document CHEMBL2169742, “Design, synthesis, and biological evaluation of novel transrepression-selective liver X receptor (LXR) ligands with 5,11-dihydro-5-methyl-11-methylene-6H-dibenz[b,e]azepin-6-one skeleton” (J Med Chem, 2012).
pEC50, pIC50: −log10 of the molar value. Activity calls are given as the source filed them. The rule behind the calls is not given here.

Key:
Liver X receptor = target: T1, Liver X receptor (Homo sapiens, UniProt Q13133+P55055); experiment: Transrepressional activity at LXR in human TPA-activated THP1 cells assessed as inhibition of LPS-induced IL6 production incubated for 6 hrs prior to LPS-challenge measured after 18 hrs by ELISA; assay type: cell-based; conditions: thp-1
T1 sequence (Q13133 whole entry): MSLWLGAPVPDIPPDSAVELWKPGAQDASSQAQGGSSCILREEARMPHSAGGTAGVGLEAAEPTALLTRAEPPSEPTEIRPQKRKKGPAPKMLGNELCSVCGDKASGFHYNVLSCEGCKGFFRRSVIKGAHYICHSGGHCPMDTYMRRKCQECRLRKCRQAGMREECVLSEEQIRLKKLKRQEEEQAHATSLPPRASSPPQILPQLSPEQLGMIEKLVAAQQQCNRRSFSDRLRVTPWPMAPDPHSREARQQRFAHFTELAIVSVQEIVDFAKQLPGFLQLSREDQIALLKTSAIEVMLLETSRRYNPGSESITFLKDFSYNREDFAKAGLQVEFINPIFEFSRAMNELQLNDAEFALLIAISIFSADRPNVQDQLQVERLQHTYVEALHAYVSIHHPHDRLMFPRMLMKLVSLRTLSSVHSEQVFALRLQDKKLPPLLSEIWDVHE
T1 sequence (P55055 whole entry): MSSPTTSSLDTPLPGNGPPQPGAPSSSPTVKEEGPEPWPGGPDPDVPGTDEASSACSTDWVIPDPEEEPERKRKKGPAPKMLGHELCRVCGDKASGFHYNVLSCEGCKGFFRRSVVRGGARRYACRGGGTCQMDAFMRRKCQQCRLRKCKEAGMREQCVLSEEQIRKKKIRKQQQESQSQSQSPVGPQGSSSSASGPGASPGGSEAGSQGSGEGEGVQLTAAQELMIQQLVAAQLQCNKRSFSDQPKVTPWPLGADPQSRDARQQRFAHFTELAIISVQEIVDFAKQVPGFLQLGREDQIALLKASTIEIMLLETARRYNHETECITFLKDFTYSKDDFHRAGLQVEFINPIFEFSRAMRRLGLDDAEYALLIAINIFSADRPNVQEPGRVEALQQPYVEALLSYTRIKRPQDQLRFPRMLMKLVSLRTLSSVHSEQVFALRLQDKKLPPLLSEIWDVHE

[1] = test system: Peritoneal macrophage cell; experiment: Inhibition of LPS-induced IL-1beta mRNA expression in LXRalpha-deficient C57BL/6J mouse peritoneal macrophages at 10 uM incubated for 6 hrs prior to LPS-challenge measured after 18 hrs by RT-PCR analysis; assay type: functional, cell-based
Method in brief: (§1)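 Thioglycollate-elicited peritoneal macrophages (wild-type C57BL/6J or LXRα-null, 8–10 weeks) were plated at 4 × 10⁶/well and pretreated with compound 6 h before LPS 100 ng/mL. Cells were harvested after 18 h. il-6 and il-1β mRNA were measured by real-time quantitative PCR, normalized to GAPDH.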

[2] = test system: Peritoneal macrophage cell; experiment: Inhibition of LPS-induced IL-6 mRNA expression in LXRalpha-deficient C57BL/6J mouse peritoneal macrophages at 10 uM incubated for 6 hrs prior to LPS-challenge measured after 18 hrs by RT-PCR analysis; assay type: functional, cell-based; method in brief: as §1
[3] = Induction of LPS-induced IL-6 production in LXRalpha,LXRbeta-deficient C57BL/6J mouse peritoneal macrophages at 10 uM incubated for 6 hrs prior to LPS-induction measured after 18 hrs by ELISA; assay type: cell-based; conditions: peritoneal macrophage cell
Method in brief: (§2)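 Thioglycollate-elicited peritoneal macrophages came from 8–10-week LXRα/β-null mice on C57BL/6J background, harvested 4 days post-injection. They were adhered, rested 24 h and plated at 2 × 10⁵/well, then pretreated with compound 6 h before LPS 10 ng/mL. Supernatant mIL-6 was measured by ELISA after 18 h; means ± SE of ≥3 independent measurements, ANOVA.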

[4] = test system: Peritoneal macrophage cell; experiment: Inhibition of LPS-induced IL-6 production in LXRalpha,LXRbeta-deficient C57BL/6J mouse peritoneal macrophages at 10 uM incubated for 6 hrs prior to LPS-challenge measured after 18 hrs by ELISA; assay type: functional, cell-based; method in brief: as §2
[5] = Transrepressional activity at LXR in C57BL/6J mouse peritoneal macrophages assessed as inhibition of LPS-induced IL-1beta mRNA expression at 10 uM incubated for 6 hr prior to LPS-challenge measured after 18 hrs by RT-PCR analysis; method in brief: as §1
[6] = Transrepressional activity at LXR in C57BL/6J mouse peritoneal macrophages assessed as inhibition of LPS-induced IL-6 mRNA expression at 10 uM incubated for 6 hr prior to LPS-challenge measured after 18 hrs by RT-PCR analysis; method in brief: as §1
[7] = target: T2, Oxysterols receptor LXR-beta (Homo sapiens, UniProt P55055); experiment: Transactivational agonist activity at human LXRbeta transfected in HEK293 cells expressing CMX-Gal4N assessed as luciferase activity after 16 hrs by reporter gene assay relative to N-(4-(1,1,1,3,3,3-hexafluoro-2-hydroxypropan-2-yl)phenyl)-N-methylbenzamide; assay type: cell-based; conditions: read-out: Efficacy
T2 sequence (P55055 whole entry): T1 sequence (P55055 whole entry)

[8] = target: T2, Oxysterols receptor LXR-beta; experiment: Transactivational agonist activity at human LXRbeta transfected in HEK293 cells expressing CMX-Gal4N assessed as luciferase activity after 16 hrs by reporter gene assay; assay type: cell-based
Method in brief: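 Gal4-hLXRα or Gal4-hLXRβ chimera (15 ng) cotransfected with tk-MH100×4-luc reporter (50 ng) and CMX-β-gal (10 ng) into HEK293 cells by calcium phosphate. Luciferase was normalized to β-gal, in triplicate.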

[9] = target: T3, Oxysterols receptor LXR-alpha (Homo sapiens, UniProt Q13133); experiment: Transactivational agonist activity at human LXRalpha transfected in HEK293 cells expressing CMX-Gal4N assessed as luciferase activity after 16 hrs by reporter gene assay relative to N-(4-(1,1,1,3,3,3-hexafluoro-2-hydroxypropan-2-yl)phenyl)-N-methylbenzamide; assay type: cell-based; conditions: read-out: Efficacy
T3 sequence (Q13133 whole entry): T1 sequence (Q13133 whole entry)

[10] = target: T3, Oxysterols receptor LXR-alpha; experiment: Transactivational agonist activity at human LXRalpha transfected in HEK293 cells expressing CMX-Gal4N assessed as luciferase activity after 16 hrs by reporter gene assay; assay type: cell-based
[11] = Induction of LPS-induced IL-6 production in LXRalpha,LXRbeta-deficient C57BL/6J mouse peritoneal macrophages at 3 uM incubated for 6 hrs prior to LPS-induction measured after 18 hrs by ELISA; assay type: cell-based; conditions: peritoneal macrophage cell; method in brief: as §2

Q: With C=C1c2ccccc2C(=O)N(C)c2ccc(C(O)(C(F)(F)F)C(F)(F)F)cc21 as the molecule, how does the pIC50 (Liver X receptor) read?
A: The pIC50 was 5.24.

Q: And the inhibition [1]?
A: Its inhibition is “inactive”.

Q: What about the inhibition [2] of the same molecule?
A: The inhibition was “inactive”.

Q: What about the Activity [3] of the same molecule?
A: The Activity was “Toxic”.

Q: What about the inhibition [4] of the same molecule?
A: The inhibition was “inactive”.

Q: And the inhibition [5]?
A: The inhibition was “Active”.

Q: What about the inhibition [6] of the same molecule?
A: Its inhibition is “Active”.

Q: What about the Emax [7] of the same molecule?
A: The Emax was 73%.

Q: And the pEC50 [8]?
A: Its pEC50 is 6.11.

Q: And the Emax [9]?
A: Its Emax is 45%.

Q: What about the pEC50 [10] of the same molecule?
A: The pEC50 was 5.77.

Q: For O=S(=O)(c1ccccc1)N(CC(F)(F)F)c1ccc(C(O)(C(F)(F)F)C(F)(F)F)cc1 [T091317], which Activity [11] is on record?
A: The Activity was “Toxic”.

Q: And the Emax [7]?
A: The Emax was 118%.

Q: What about the Emax [9] of the same molecule?
A: Its Emax is 124%.
